# High-throughput results deposited in PubChem by Johns Hopkins Ion Channel Center.
# KCNK9 inh – human KCNK9 channel inhibition | Q9NPC2 | HEK293 KCNK9, FluxOR thallium flux fluorescence; active compounds read low | B-score at 10 µM | 1.2% of 310,000 active;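 active = ratio B-score over 3 SD below the library mean, with starting fluorescence within 5 SD of its mean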;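 also: negative B-score means less thallium flux so channel inhibition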
# KCNQ1 act – potentiates or activates the human KCNQ1 potassium channel; P51787; CHO-K1 KCNQ1, thallium flux FluxOR fluorescence; active compounds read high; B-score at 10 µM; 0.35% of 310,000 active; AID 2648;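 active = fluorescence ratio B-score, a plate-corrected score, at least three library SD, with initial intensity B-score within 5 SD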
#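 Test system: CHO-K1 cells stably expressing KCNQ1 / Medium: assay buffer / Also added: depolarizing K+/Tl+ stimulus, K2SO4 and Tl2SO4 each 12.5 mM in 5x stock / Incubation: 90 min dye loading and 20 min compound exposure, both at room temperature / Signal: thallium influx via FluxOR fluorescence, kinetic imaging / Evaluation: B score of baseline-normalized fluorescence ratio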
# KCNQ1 block – blocks the human KCNQ1 potassium channel | AID 2642 | CHO-K1 KCNQ1, FluxOR thallium flux fluorescence; active compounds read high | 1.3% of 310,000 active | B-score at 10 µM;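 active = compounds whose thallium flux B-score, printed positive for inhibition, exceeds three library SD while starting fluorescence stays within three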;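 also: channel opened by potassium depolarization with thallium stimulus after 20 min compound exposure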
# hERG rescue – compounds protecting human hERG from proarrhythmic drug block; Q12809; CHO-hERG, FluxOR thallium flux, dofetilide IC70 present; activation (rescue from dofetilide block), less the hit threshold, % at 10 µM; 0.51% of 310,000 active; AID 1511;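 active = activation above the mean of controls blocked by dofetilide plus 5 SD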;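 also: thallium influx through hERG after potassium depolarization seen as dye fluorescence rise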
# KCNK3 inh – human KCNK3 channel inhibition, primary screen; CHO-KCNK3 thallium flux, FluxOR fluorescence; active compounds read low; B-score at 10 µM; 0.84% of 340,000 active; AID 602410;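 active = B-score under library mean minus 4 SD, starting fluorescence ratio at most library mean plus 5 SD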;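 also: more negative B-score means stronger inhibition of thallium flux through KCNK3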
# Kir21 inh – blocks the mouse Kir2.1 inward-rectifier potassium channel; HEK293-Kir2.1, FluxOR thallium flux fluorescence; active compounds read low; B-score at 10 µM; 0.85% of 310,000 active;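 active = fluorescence ratio B-score at or below minus 3 SD of library scores, with starting-brightness B-score within 2 SD, cut at about -4.2 in these data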;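 also: channel flux triggered by added potassium and thallium sulfate stimulus; B-score of peak minus minimum fluorescence over baseline after thallium stimulus; more negative B-score means stronger Kir2.1 block with less thallium influx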
# KCNK3 inh conf – human KCNK3 channel inhibition, confirmation assay. shares compounds with KCNK3 inh. CHO-KCNK3 thallium flux, FluxOR fluorescence; 0% buffer, 100% carvedilol maximal block. ratio percent of control, % at 10 µM. AID 651638. 99% of 2,400 active;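 active = ratio percent of control, averaged over triplicates, above buffer control mean plus 5 SD, cut at about 64% in these data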;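 also: ratio is the fluorescence rise from min to max over baseline after thallium stimulus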
# KCNK3 noninduced – activity in cells without induced KCNK3 expression; shares compounds with KCNK3 inh; non-induced KCNK3 parental cells, FluxOR thallium flux; active compounds read low; thallium flux ratio (lower = more inhibition) at 10 µM; 40% of 2,400 active;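 active = thallium flux ratio, averaged over three wells, more than 5 SD below the buffer control mean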;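 also: host cells are CHO cells without KCNK3 induction; ratio is peak minus trough fluorescence over baseline then normalized to buffer controls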
# The depositor's hits bear a star; i = inactive; / = not tested or not shown. This is a sample that favours compounds with a hit; in the whole collection about 3.8% have one here.
SMILES,KCNK9 inh,KCNQ1 act,KCNQ1 block,hERG rescue,KCNK3 inh,Kir21 inh,KCNK3 inh conf,KCNK3 noninduced
CCOc1ccc(C2C(C#N)=C(N)SC(N)=C2C#N)cc1OCC,i,i,i,-7,-12*,0.74,108*,0.15*
COC(=O)C12CC3CC(C1)CC(n1cnc(Cl)n1)(C3)C2,i,i,i,-6,i,0.53,/,/
Cc1ccccc1S(=O)(=O)Oc1ccc2ccc(O)cc2c1,i,i,i,-24,-10*,-0.67,97*,i
CC(Oc1ccc(F)cc1)C(=O)Nc1sc2c(c1C(=O)NCc1cccnc1)CCCC2 (centres undefined),i,i,i,-10,-8.9*,-0.1,113*,i
CCOC(=O)CC/C(=N\NC(N)=O)c1ccc(OC)c(Cl)c1,i,i,i,-7,i,-0.04,/,/
COc1ccc(CNC(=O)COC(=O)c2cc3ccccc3o2)cc1,/,/,/,/,i,/,/,/
COc1ccc(OC)c(/C=C2/Sc3ccccc3C2=O)c1,-7.2*,i,i,-7,-11*,-0.1,110*,0.12*
COC(=O)c1sc2nc(N3CCCCC3)c3c(c2c1N)CCCC3,i,i,i,-9,-11*,-0.67,104*,i
CCOc1ccc(OCCSc2ccc(S(=O)(=O)N3CCN(C)CC3)cn2)cc1,/,/,/,/,i,/,/,/
